In ChEMBL document CHEMBL3244101, “2-, 3-, and 4-(alpha, alpha, beta, beta-tetrafluorophenethyl)benzylamines. A new class of antiarrhythmic agents” (J Med Chem, 1977):
Active and inactive are the calls of the source. The rule behind the calls is not given here.

Experiments:
[1] = system: Canis familiaris; assay: Effect on cardiac conduction in anesthetized acute myocardial infarction dog model assessed as increase in QT duration at 0.06 mg/kg/min, iv administered as continuous infusion for 60 mins measured after 10 mins (reference value: 2 ms); assay type: functional, Canis lupus familiaris, Heart
[2] = system: Canis familiaris; assay: Effect on cardiac conduction in anesthetized acute myocardial infarction dog model assessed as increase in PR interval at 0.06 mg/kg/min, iv administered as continuous infusion for 60 mins measured after 10 mins (reference value: 0 ms); assay type: functional, Canis lupus familiaris, Heart
[3] = system: Canis familiaris; assay: Effect on cardiac conduction in anesthetized acute myocardial infarction dog model assessed as increase in QT duration at 0.0125 mg/kg/min, iv administered as continuous infusion for 60 mins measured after 10 mins (reference value: 2 ms); assay type: functional, Canis lupus familiaris, Heart
[4] = system: Canis familiaris; assay: Effect on cardiac conduction in anesthetized acute myocardial infarction dog model assessed as increase in PR interval at 0.03 mg/kg/min, iv administered as continuous infusion for 60 mins measured after 10 mins (reference value: 0 ms); assay type: functional, Canis lupus familiaris, Heart
[5] = system: Canis familiaris; assay: Effect on cardiac conduction in anesthetized acute myocardial infarction dog model assessed as increase in QT duration at 0.025 mg/kg/min, iv administered as continuous infusion for 60 mins measured after 10 mins (reference value: 2 ms); assay type: functional, Canis lupus familiaris, Heart
[6] = system: Canis familiaris; assay: Effect on cardiac conduction in anesthetized acute myocardial infarction dog model assessed as increase in PR interval at 0.0125 mg/kg/min, iv administered as continuous infusion for 60 mins measured after 10 mins (reference value: 0 ms); assay type: functional, Canis lupus familiaris, Heart
[7] = system: Canis familiaris; assay: Effect on cardiac conduction in anesthetized acute myocardial infarction dog model assessed as increase in QT duration at 0.03 mg/kg/min, iv administered as continuous infusion for 60 mins measured after 10 mins (reference value: 2 ms); assay type: functional, Canis lupus familiaris, Heart
[8] = system: Canis familiaris; assay: Effect on cardiac conduction in anesthetized acute myocardial infarction dog model assessed as increase in PR interval at 0.025 mg/kg/min, iv administered as continuous infusion for 60 mins measured after 10 mins (reference value: 0 ms); assay type: functional, Canis lupus familiaris, Heart
[9] = system: Canis familiaris; assay: Antiarrhythmic activity in anesthetized acute myocardial infarction dog model assessed as normal ECG complexes at 0.25 mg/kg, iv administered 10 mins prior to infarction measured during 1-hr postinfarction period (reference value: 19%); assay type: functional, Canis lupus familiaris, Heart
Summary of the method: (§1)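 Sclerosing agent (tetrafluorohexachlorobutane) injected into the anterior descending coronary artery to produce a multifocal ventricular arrhythmia. Single iv dose 10 min before infarction. Segmented ECG tracings over the 1 h after infarction were scored as the percentage of complexes of sinus origin (normal). Saline controls were run alongside.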

[10] = system: Canis familiaris; assay: Antiarrhythmic activity in anesthetized acute myocardial infarction dog model assessed as normal ECG complexes at 1.25 mg/kg, iv administered 10 mins prior to infarction measured during 1-hr postinfarction period (reference value: 19%); assay type: functional, Canis lupus familiaris, Heart; summary of the method: as §1
[11] = system: Canis familiaris; assay: Antiarrhythmic activity in anesthetized acute myocardial infarction dog model assessed as normal ECG complexes at 2.5 mg/kg, iv administered 10 mins prior to infarction measured during 1-hr postinfarction period (reference value: 19%); assay type: functional, Canis lupus familiaris, Heart; summary of the method: as §1
[12] = system: Canis familiaris; assay: Antiarrhythmic activity in anesthetized acute myocardial infarction dog model assessed as normal ECG complexes at 10 mg/kg, po administered 120 mins prior to infarction measured post-infarction; assay type: functional, Canis lupus familiaris, Heart
Summary of the method: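 Oral dosing 120 min before infarction in the same intracoronary tetrafluorohexachlorobutane arrhythmia model. Protection was read from ECG complexes after infarction, as the percentage that were normal.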

[13] = system: Canis familiaris; assay: Antiarrhythmic activity in anesthetized acute myocardial infarction dog model assessed as normal ECG complexes at 0.5 mg/kg, iv administered 10 mins prior to infarction measured during 1-hr postinfarction period (reference value: 19%); assay type: functional, Canis lupus familiaris, Heart; summary of the method: as §1
[14] = system: Canis familiaris; assay: Antiarrhythmic activity in iv dosed anesthetized acute myocardial infarction dog model assessed as protection against ventricular arrhythmia development administered 10 mins prior to infarction measured during 1-hr postinfarction period; assay type: functional, Canis lupus familiaris, Heart; details: Canis lupus familiaris, Heart; summary of the method: as §1
[15] = system: Canis familiaris; assay: Antiarrhythmic activity in anesthetized acute myocardial infarction dog model assessed as normal ECG complexes at 0.07 mg/kg, iv administered 10 mins prior to infarction measured during 1-hr postinfarction period (reference value: 19%); assay type: functional, Canis lupus familiaris, Heart; summary of the method: as §1
[16] = system: Canis familiaris; assay: Antiarrhythmic activity in anesthetized acute myocardial infarction dog model assessed as normal ECG complexes at 10 mg/kg, iv administered 10 mins prior to infarction measured during 1-hr postinfarction period (reference value: 19%); assay type: functional, Canis lupus familiaris, Heart; summary of the method: as §1
[17] = system: Canis familiaris; assay: Effect on cardiac conduction in anesthetized acute myocardial infarction dog model assessed as increase in QT duration at 5 mg/kg, iv administered 10 mins prior to infarction measured after 10 mins (reference value: 2 ms); assay type: functional, Canis lupus familiaris, Heart
[18] = system: Canis familiaris; assay: Reduction in heart rate in anesthetized acute myocardial infarction dog model at 10 mg/kg, iv administered 10 mins prior to infarction (reference value: 6 bpm); assay type: functional, Canis lupus familiaris
[19] = system: Canis familiaris; assay: Effect on cardiac conduction in anesthetized acute myocardial infarction dog model assessed as increase in PR interval at 5 mg/kg, iv administered 10 mins prior to infarction measured after 10 mins (reference value: 0 ms); assay type: functional, Canis lupus familiaris, Heart
[20] = system: Canis familiaris; assay: Effect on cardiac conduction in anesthetized acute myocardial infarction dog model assessed as increase in QT duration at 2.5 mg/kg, iv administered 10 mins prior to infarction measured after 10 mins (reference value: 2 ms); assay type: functional, Canis lupus familiaris, Heart
[21] = system: Canis familiaris; assay: Reduction in heart rate in anesthetized acute myocardial infarction dog model at 2.5 mg/kg, iv administered 10 mins prior to infarction (reference value: 6 bpm); assay type: functional, Canis lupus familiaris
[22] = system: Canis familiaris; assay: Antiarrhythmic activity in anesthetized acute myocardial infarction dog model assessed as normal ECG complexes at 5 mg/kg, iv administered 10 mins prior to infarction measured during 1-hr postinfarction period (reference value: 19%); assay type: functional, Canis lupus familiaris, Heart; summary of the method: as §1
[23] = system: Canis familiaris; assay: Effect on cardiac conduction in anesthetized acute myocardial infarction dog model assessed as increase in PR interval at 10 mg/kg, iv administered 10 mins prior to infarction measured after 10 mins (reference value: 0 ms); assay type: functional, Canis lupus familiaris, Heart
[24] = system: Canis familiaris; assay: Effect on cardiac conduction in anesthetized acute myocardial infarction dog model assessed as increase in QT duration at 10 mg/kg, iv administered 10 mins prior to infarction measured after 10 mins (reference value: 2 ms); assay type: functional, Canis lupus familiaris, Heart
[25] = system: Canis familiaris; assay: Reduction in heart rate in anesthetized acute myocardial infarction dog model at 5 mg/kg, iv administered 10 mins prior to infarction (reference value: 6 bpm); assay type: functional, Canis lupus familiaris
[26] = system: Canis familiaris; assay: Effect on cardiac conduction in anesthetized acute myocardial infarction dog model assessed as increase in PR interval at 2.5 mg/kg, iv administered 10 mins prior to infarction measured after 10 mins (reference value: 0 ms); assay type: functional, Canis lupus familiaris, Heart
[27] = system: Canis familiaris; assay: Myocardial depressant activity in iv dosed anesthetized dog at higher doses; assay type: ADME, organism-based, Canis lupus familiaris, Myocardium; details: in vivo
[28] = system: Canis familiaris; assay: Effect on cardiac conduction in anesthetized acute myocardial infarction dog model assessed as increase in PR interval at 20 mg/kg, iv administered 10 mins prior to infarction measured after 10 mins (reference value: 0 ms); assay type: functional, Canis lupus familiaris, Heart
[29] = system: Canis familiaris; assay: Antiarrhythmic activity in anesthetized acute myocardial infarction dog model assessed as normal ECG complexes at 40 mg/kg, iv administered 10 mins prior to infarction measured during 1-hr postinfarction period (reference value: 19%); assay type: functional, Canis lupus familiaris, Heart; summary of the method: as §1
[30] = system: Canis familiaris; assay: Hypotensive activity in iv dosed anesthetized dog at higher doses; assay type: ADME, organism-based, Canis lupus familiaris; details: in vivo
[31] = system: Canis familiaris; assay: Effect on cardiac conduction in anesthetized acute myocardial infarction dog model assessed as increase in QT duration at 40 mg/kg, iv administered 10 mins prior to infarction measured after 10 mins (reference value: 2 ms); assay type: functional, Canis lupus familiaris, Heart
[32] = system: Canis familiaris; assay: Reduction in heart rate in anesthetized acute myocardial infarction dog model at 20 mg/kg, iv administered 10 mins prior to infarction (reference value: 6 bpm); assay type: functional, Canis lupus familiaris
[33] = system: Canis familiaris; assay: Effect on cardiac conduction in anesthetized acute myocardial infarction dog model assessed as increase in PR interval at 40 mg/kg, iv administered 10 mins prior to infarction measured after 10 mins (reference value: 0 ms); assay type: functional, Canis lupus familiaris, Heart
[34] = system: Canis familiaris; assay: Antiarrhythmic activity in anesthetized acute myocardial infarction dog model assessed as normal ECG complexes at 20 mg/kg, iv administered 10 mins prior to infarction measured during 1-hr postinfarction period (reference value: 19%); assay type: functional, Canis lupus familiaris, Heart; summary of the method: as §1
[35] = system: Canis familiaris; assay: Effect on cardiac conduction in anesthetized acute myocardial infarction dog model assessed as increase in QT duration at 20 mg/kg, iv administered 10 mins prior to infarction measured after 10 mins (reference value: 2 ms); assay type: functional, Canis lupus familiaris, Heart
[36] = system: Canis familiaris; assay: Reduction in heart rate in anesthetized acute myocardial infarction dog model at 40 mg/kg, iv administered 10 mins prior to infarction (reference value: 6 bpm); assay type: functional, Canis lupus familiaris

For `CCN(CC)CC(=O)Nc1c(C)cccc1C` [LIDOCAINE], the Time [1] was 0 ms, the Time [2] was 0 ms and the Time [3] was 0 ms. For the same compound, the Time [4] was 0 ms, the Time [5] was 0 ms and the Time [6] was 0 ms. The Time [7] was 0 ms and the Time [8] was 2 ms.
`Cl.NCc1ccccc1C(F)(F)C(F)(F)c1ccccc1` was tested, and the Activity [9] was 81%, the Activity [10] was 91% and the Activity [11] was 98%. For the same compound, the Activity [12] was “>=80%”, the Activity [13] was 86% and the ED75 ([14]; iv, read-out: ED75) was 0.2 mg/kg. It also gave an Activity [15] of 58%.
Work on `C=C[C@H]1CN2CC[C@H]1C[C@@H]2[C@@H](O)c1ccnc2ccc(OC)cc12` [QUINIDINE] yielded an Activity [16] of 89%, a Time [17] of 36 ms and an Activity [18] of 31 bpm. For the same compound, the Time [19] was 8 ms, the Time [20] was 33 ms and the Activity [21] was 21 bpm. It also gave an Activity [22] of 46%, a Time [23] of 15 ms and a Time [24] of 78 ms. For the same compound, the Activity [11] was 25%, the ED75 ([14]; iv, read-out: ED75) was 9.4 mg/kg and the Activity [25] was 24 bpm. It also gave a Time [26] of 0 ms.
`CCN(CC)CCNC(=O)c1ccc(N)cc1` [PROCAINAMIDE] was tested, and the Activity [27] was “Toxic”, the Time [28] was 10 ms and the Activity [29] was 55%. The Activity [30] was “Toxic”, the Time [31] was 33 ms and the Activity [32] was 26 bpm. For the same compound, the Time [33] was 23 ms, the Activity [34] was 32% and the Time [35] was 40 ms. It also gave an Activity [36] of 25 bpm.
For `Cl.Nc1ccccc1C(F)(F)C(F)(F)c1ccccc1`, the Activity [16] was 26%, the Activity [11] was 10% and the ED75 [14] was “inactive”.
For `O=C1NC(=O)C(c2ccccc2)(c2ccccc2)N1` [PHENYTOIN], the Time [17] was 3 ms, the Activity [27] was “Toxic” and the Activity [30] was “Toxic”. It also gave a Time [19] of 8 ms, a Time [20] of 5 ms and an Activity [21] of 11 bpm. It also gave an Activity [22] of 40%, an Activity [11] of 17% and an Activity [25] of 13 bpm. For the same compound, the Time [26] was 10 ms.
